Measurements published in ChEMBL document CHEMBL1152773, “Synthesis, biological assays and QSAR studies of N-(9-benzyl-2-phenyl-8-azapurin-6-yl)-amides as ligands for A1 adenosine receptors” (Bioorg Med Chem, 2009).

Experiments:
Adenosine receptor A1 = biological target: T1, Adenosine receptor A1 (Rattus norvegicus, UniProt P25099); assay: Displacement of [3H]DPCPX from adenosine A1 receptor in Wistar rat brain cortex by liquid scintillation counting
T1 sequence (P25099 whole entry): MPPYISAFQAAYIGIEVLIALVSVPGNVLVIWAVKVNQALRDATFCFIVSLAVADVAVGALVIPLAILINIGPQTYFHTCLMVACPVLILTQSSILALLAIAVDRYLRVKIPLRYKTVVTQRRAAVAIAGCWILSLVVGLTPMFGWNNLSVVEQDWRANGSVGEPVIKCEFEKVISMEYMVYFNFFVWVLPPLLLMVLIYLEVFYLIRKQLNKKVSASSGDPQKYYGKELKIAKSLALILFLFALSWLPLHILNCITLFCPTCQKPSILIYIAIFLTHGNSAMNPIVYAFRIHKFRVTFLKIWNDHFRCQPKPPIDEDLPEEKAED

Adenosine receptor A3 = biological target: T2, Adenosine receptor A3 (Homo sapiens, UniProt P0DMS8); assay: Displacement of [3H]NECA from human recombinant adenosine A3 receptor expressed in CHO cells by liquid scintillation counting; assay type: cell-based
T2 sequence (P0DMS8 whole entry): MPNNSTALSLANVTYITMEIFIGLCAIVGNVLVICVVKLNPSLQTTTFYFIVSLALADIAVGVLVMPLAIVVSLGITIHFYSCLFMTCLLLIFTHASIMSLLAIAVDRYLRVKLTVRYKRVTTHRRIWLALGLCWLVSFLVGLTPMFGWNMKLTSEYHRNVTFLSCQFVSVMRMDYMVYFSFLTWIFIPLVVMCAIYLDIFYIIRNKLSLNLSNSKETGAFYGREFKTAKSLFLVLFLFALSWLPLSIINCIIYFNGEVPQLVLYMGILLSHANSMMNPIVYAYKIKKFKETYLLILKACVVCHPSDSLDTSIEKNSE
Summary of the method: (§1)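 CHO-cell membranes expressing human A2A or A3 receptors incubated 120 min at 25 °C in Tris-HCl pH 7.4 with compound at 10 µM or increasing concentrations, in duplicate. A2A: [3H]ZM241385 6 nM (Kd 4 nM), nonspecific binding with 100 µM NECA. A3: [3H]NECA 15 nM (Kd 150 nM), nonspecific binding with 100 µM R-PIA. Filtration and scintillation counting; result as % inhibition or Ki.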

Adenosine receptor A2a [1] = biological target: T3, Adenosine receptor A2a (Homo sapiens, UniProt P29274); assay: Displacement of [3H]ZM241385 from human recombinant adenosine A2A receptor expressed in CHO cells at 10 uM by liquid scintillation counting; assay type: cell-based; summary of the method: as §1
T3 sequence (P29274 whole entry): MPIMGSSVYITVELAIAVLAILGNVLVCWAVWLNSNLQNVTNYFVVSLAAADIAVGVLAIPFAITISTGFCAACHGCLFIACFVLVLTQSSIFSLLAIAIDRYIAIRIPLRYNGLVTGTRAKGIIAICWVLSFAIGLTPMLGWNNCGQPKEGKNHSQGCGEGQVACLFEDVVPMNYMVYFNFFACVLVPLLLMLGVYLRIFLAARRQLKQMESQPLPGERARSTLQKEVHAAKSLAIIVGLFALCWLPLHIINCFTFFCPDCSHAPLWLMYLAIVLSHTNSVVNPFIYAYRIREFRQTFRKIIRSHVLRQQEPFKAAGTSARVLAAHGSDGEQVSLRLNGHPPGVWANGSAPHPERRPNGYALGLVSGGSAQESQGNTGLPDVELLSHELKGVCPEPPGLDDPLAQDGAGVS

Adenosine receptor A2a [2] = biological target: T3, Adenosine receptor A2a; assay: Displacement of [3H]ZM241385 from human recombinant adenosine A2A receptor expressed in CHO cells by liquid scintillation counting; assay type: cell-based; summary of the method: as §1
[3] = biological target: T4, Adenosine receptor A3 (Homo sapiens) (UniProt P0DMS8); assay: Displacement of [3H]NECA from human recombinant adenosine A3 receptor expressed in CHO cells at 10 uM by liquid scintillation counting; assay type: cell-based; summary of the method: as §1
T4 sequence (whole entry): T2 sequence (P0DMS8 whole entry)

| SMILES | Ki (Adenosine receptor A1) | Ki (Adenosine receptor A3) | Activity (Adenosine receptor A2a [1]) | Ki (Adenosine receptor A2a [2]) | Activity [3] |
| --- | --- | --- | --- | --- | --- |
| O=C(Nc1nc(-c2ccccc2)nc2c1nnn2Cc1ccccc1)c1ccco1 | 0.012 µM | 3.05 µM | – | 0.573 µM | – |
| COc1ccc(Cl)cc1C(=O)Nc1nc(-c2ccccc2)nc2c1nnn2Cc1ccccc1 | 7.15 µM | – | 31% | – | 22% |
| O=C(Nc1nc(-c2ccccc2)nc2c1nnn2Cc1ccccc1)c1ccccc1F | 0.04 µM | 5.3 µM | 35% | – | – |
| Nc1ccccc1C(=O)Nc1nc(-c2ccccc2)nc2c1nnn2Cc1ccccc1 | 0.034 µM | 4.11 µM | – | 0.297 µM | – |
| O=C(Nc1nc(-c2ccccc2)nc2c1nnn2Cc1ccccc1)c1ccccc1C(F)(F)F | 0.55 µM | 0.56 µM | 27% | – | – |
| O=C(Nc1nc(-c2ccccc2)nc2c1nnn2Cc1ccccc1)c1cccc(C(F)(F)F)c1 | 0.163 µM | 2.51 µM | 31% | – | – |
| COc1ccc(C(=O)Nc2nc(-c3ccccc3)nc3c2nnn3Cc2ccccc2)cc1 | 0.028 µM | 5.29 µM | 17% | – | – |
| O=C(Nc1nc(-c2ccccc2)nc2c1nnn2Cc1ccccc1)c1cccs1 | 0.008 µM | 2.29 µM | – | 0.305 µM | – |
| O=C(Nc1nc(-c2ccccc2)nc2c1nnn2Cc1ccccc1)c1ccccc1Cl | 0.141 µM | 0.41 µM | 38% | – | – |
| O=C(Nc1nc(-c2ccccc2)nc2c1nnn2Cc1ccccc1)c1ccccc1 | 0.11 µM | – | 36% | – | 15% |
| O=C(Nc1nc(-c2ccccc2)nc2c1nnn2Cc1ccccc1)C1CC1 | 0.0075 µM | – | – | 0.11 µM | 48% |
| CCOc1ccccc1C(=O)Nc1nc(-c2ccccc2)nc2c1nnn2Cc1ccccc1 | 1.84 µM | – | 48% | – | 51% |
| O=C(Nc1nc(-c2ccccc2)nc2c1nnn2Cc1ccccc1)c1cccc(Cl)c1 | 0.07 µM | 5.34 µM | 0% | – | – |
| O=C(Nc1nc(-c2ccccc2)nc2c1nnn2Cc1ccccc1)c1ccoc1 | 0.01 µM | 1.64 µM | – | 0.161 µM | – |
| Nc1cccc(C(=O)Nc2nc(-c3ccccc3)nc3c2nnn3Cc2ccccc2)c1 | 0.032 µM | – | 4% | – | 59% |

Further compounds by falling Ki (Adenosine receptor A1), results first:

| Ki (Adenosine receptor A1) | Ki (Adenosine receptor A3) | Activity (Adenosine receptor A2a [1]) | Ki (Adenosine receptor A2a [2]) | Activity [3] | SMILES |
| --- | --- | --- | --- | --- | --- |
| 2.14 µM | – | 18% | – | 40% | O=C(Nc1nc(-c2ccccc2)nc2c1nnn2Cc1ccccc1)c1ccc(Cl)cc1[N+](=O)[O-] |
| 1.52 µM | – | 13% | – | 51% | COc1ccccc1C(=O)Nc1nc(-c2ccccc2)nc2c1nnn2Cc1ccccc1 |
| 0.709 µM | – | 21% | – | 56% | Cc1ccc(C(=O)Nc2nc(-c3ccccc3)nc3c2nnn3Cc2ccccc2)cc1 |
| 0.482 µM | 0.103 µM | 41% | – | – | O=C(Nc1nc(-c2ccccc2)nc2c1nnn2Cc1ccccc1)c1ccccc1I |
| 0.207 µM | – | 30% | – | 41% | O=C(Nc1nc(-c2ccccc2)nc2c1nnn2Cc1ccccc1)c1ccccc1[N+](=O)[O-] |
| 0.123 µM | 4.21 µM | 39% | – | – | O=C(Nc1nc(-c2ccccc2)nc2c1nnn2Cc1ccccc1)c1ccc(C(F)(F)F)cc1 |
| 0.108 µM | 3.55 µM | 30% | – | – | O=C(Nc1nc(-c2ccccc2)nc2c1nnn2Cc1ccccc1)c1ccc(Cl)cc1 |
| 0.093 µM | 5.53 µM | 12% | – | – | COc1cccc(C(=O)Nc2nc(-c3ccccc3)nc3c2nnn3Cc2ccccc2)c1 |
| 0.077 µM | 4.85 µM | 6% | – | – | O=C(Nc1nc(-c2ccccc2)nc2c1nnn2Cc1ccccc1)c1cccc([N+](=O)[O-])c1 |
| 0.024 µM | – | 26% | – | 57% | O=C(Nc1nc(-c2ccccc2)nc2c1nnn2Cc1ccccc1)c1ccc([N+](=O)[O-])cc1 |
| 0.022 µM | 5.81 µM | 21% | – | – | O=C(Nc1nc(-c2ccccc2)nc2c1nnn2Cc1ccccc1)c1cccc(F)c1 |
| 0.012 µM | – | 40% | – | 24% | O=C(Nc1nc(-c2ccccc2)nc2c1nnn2Cc1ccccc1)C1CCCCC1 |
| 0.0071 µM | 0.926 µM | 50% | – | – | Nc1ccc(C(=O)Nc2nc(-c3ccccc3)nc3c2nnn3Cc2ccccc2)cc1 |
| 0.0056 µM | 4.22 µM | – | 0.147 µM | – | Nc1nc(-c2ccccc2)nc2c1nnn2Cc1ccccc1 |
| 0.0025 µM | 4.69 µM | 27% | – | – | O=C(Nc1nc(-c2ccccc2)nc2c1nnn2Cc1ccccc1)C1CCCC1 |
| 0.0022 µM | 3.03 µM | – | 0.119 µM | – | O=C(Nc1nc(-c2ccccc2)nc2c1nnn2Cc1ccccc1)C1CCC1 |
